These results are taken from ChEMBL document CHEMBL3745705, “Discovery of Oral VEGFR-2 Inhibitors with Prolonged Ocular Retention That Are Efficacious in Models of Wet Age-Related Macular Degeneration” (J Med Chem, 2015).

The species named for data set [1] is Mus musculus. The experiment in a line: animal or person. The following applies: C57BL/6, po, read-out: INH.
Data set [2] in a line: Aqueous solubility of the compound at pH 6.8. The settings on record: aqueous medium.
Data set [3] has as its system Rattus norvegicus. Description: AUC (0 to 8 hrs) in Brown Norway rat at 10 mg/kg, po by LC-MS/MS analysis. The format is ADME, organism-based. On the set-up: dose 10 mg/kg, time < 8 hr, route oral. The settings on record: in vivo.
Data set [4] is described as follows: Cmax in Brown Norway rat at 10 mg/kg, po or 1 mg/kg, iv by LC-MS/MS analysis. The following applies: in vivo. The data set is classed as ADME, organism-based. The method, boiled down: (§1)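 Brown Norway rats dosed i.v. at 1 mg/kg (n = 2; NMP/PG/cremophorEL/PBS or NMP/PEG 300/WFI vehicle) or p.o. at 3 or 10 mg/kg (n = 3; 0.5% MC/0.1% tween 80, WFI). Clearance, Vdss, t1/2, Cmax, AUC 0-8h and oral bioavailability calculated from plasma levels.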

The subject of data set [5] is Rattus norvegicus. Description: Oral bioavailability in Brown Norway rat at 10 mg/kg by LC-MS/MS analysis. The format is ADME, organism-based. The settings on record: in vivo. Summed up: as §1
Data set [6] concerns Plasma. Description: Dose normalized Cmax in Brown Norway rat plasma at 6 mg/kg, po. The settings on record: in vivo. The data set is classed as ADME, organism-based.
The subject of data set [7] is Mus musculus. The experiment in a line: Antiangiogenic activity in po dosed C57BL/6 mouse laser-induced choroidal neovascularization assessed as inhibition of neovascular lesion formation administered qd for 6 days measured on day 7 by microscopic analysis. The format is functional. The settings on record: C57BL/6, po.
A short description of data set [8]: Dose normalized Cmax in Brown Norway rat retina at 6 mg/kg, po. The data set is classed as ADME, organism-based. The settings on record: in vivo.
Data set [9] can be described thus: Dose normalized AUC (0 to 24 hrs) in Brown Norway rat posteior eye cup at 6 mg/kg, po. The data set is classed as ADME, organism-based. The settings on record: in vivo.
The test system of data set [10] is Plasma. Description: Dose normalized plasma concentration in Brown Norway rat plasma at 6 mg/kg, po measured at 24 hrs by LC-MS/MS analysis. The format is ADME, organism-based. The following applies: in vivo.
A short description of data set [11]: Dose normalized AUC (0 to 24 hrs) in Brown Norway rat retina at 6 mg/kg, po. The format is ADME, organism-based. The settings on record: in vivo.
The test system of data set [12] is Rattus norvegicus. Description: Antiangiogenic activity in po dosed Brown Norway rat laser-induced choroidal neovascularization model assessed as inhibition of neovascular lesion formation administered qd for 14 days by microscopic analysis. The format is functional. The settings on record: 336 h. The method, boiled down: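 Male Brown Norway rats, about 12 weeks old, dosed by oral gavage starting about 1 h before laser. Lesions were made under ketamine/xylazine i.p. (40–80 / 5–10 mg/kg) with 532 nm laser pulses (30 ms, 190 mW, 200 µm spot), about 4 lesions per eye and 10 rats per group. Vessels were labelled with i.v. 2,000 kD FITC dextran, eyes fixed in 4% paraformaldehyde, and CNV area measured blinded.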

Data set [13] in a line: Dose normalized Cmax in Brown Norway rat posteior eye cup at 6 mg/kg, po. The format is ADME, organism-based. The settings on record: in vivo.
A short description of data set [14]: Half life in Brown Norway rat at 10 mg/kg, po or 1 mg/kg, iv by LC-MS/MS analysis. The data set is classed as ADME, organism-based. The following applies: in vivo. Summed up:
as §1

Data set [15] in a line: Dose normalized drug uptake in Brown Norway rat retina at 6 mg/kg, po by LC-MS/MS analysis. The format is ADME, organism-based. The settings on record: in vivo.
A short description of data set [16]: Dose normalized drug uptake in Brown Norway rat posteior eye cup at 6 mg/kg, po. The data set is classed as ADME, organism-based. The following applies: in vivo.
Data set [17] can be described thus: Volume of distribution at steady state in Brown Norway rat at 10 mg/kg, po or 1 mg/kg, iv by LC-MS/MS analysis. The format is ADME, organism-based. The settings on record: in vivo, read-out: Vdss. The method, boiled down: as §1
For data set [18], the system named is Plasma. Description: Dose normalized AUC (0 to 24 hrs) in Brown Norway rat plasma at 6 mg/kg, po. The settings on record: in vivo. The format is ADME, organism-based.

Structures are written as SMILES. ≈ marks a conversion by molar mass, not a printed value. A value given as a limit tells only on which side of the number the result lay.

For orientation: solubility means the concentration that dissolves in the medium under given conditions. A higher solubility goes with a readily soluble substance. On to `CC(C)(C)c1cc(NC(=O)n2ccc3cc(Oc4ncnc5c4CCNC5)ccc32)n[nH]1`, for which the inhibition in vivo at 10 mg/kg in data set [1] came out at 0%. The solubility in data set [2] came to 682 µM (≈ 294 µg/mL).

Consider `CC(C)(C)c1cc(NC(=O)n2ccc3cc(Oc4ncnc5c4CNC5)ccc32)on1`, for which the inhibition in vivo at 10 mg/kg in [1] amounted to 58%. In data set [2], this compound showed a solubility of 232 µM (≈ 97.1 µg/mL).

For the compound `CCN1CCc2c(ncnc2Oc2ccc3c(ccn3C(=O)Nc3cccc(C(F)(F)F)c3)c2)C1`, the inhibition in vivo at 10 mg/kg in data set [1] is 81%. For the same compound, the solubility in [2] was < 5 µM.

With `CC(C)(C)c1cc(NC(=O)n2ccc3cc(Oc4ncnc5c4CNC5)ccc32)no1`, the inhibition in vivo at 10 mg/kg in data set [1] was 83%. The compound also came in with a solubility in data set [2] of 20 µM (≈ 8.37 µg/mL).

As a reminder, the AUC is the area under the concentration-time curve, a measure of exposure. What is called Cmax is the maximum level reached in the sampled fluid or tissue. One may read the ED50 as the midpoint of the dose-response relation. The term half-life denotes the time in which the quantity being followed falls by half. Low readings indicate fast loss, high ones slow loss. In the case of `CC1(c2cc(NC(=O)n3ccc4cc(Oc5ncnc6c5CCNC6)ccc43)n[nH]2)CC1`, in data set [3], the area under the curve (AUC) amounted to 1120 nM·h. The Cmax in [4] was determined as 0.505 µM. The inhibition in vivo at 10 mg/kg in data set [1] is 64%. In addition, the F in data set [5] is reported as 51%. For the same compound, the Cmax/dose is 33 nM/mg/kg in data set [6], 15 nM/mg/kg in data set [8] and 110 nM/mg/kg in [13]. The ED50 in data set [7] was found to be 7.8 mg/kg; in data set [12], 2.7 mg/kg. Moreover, the ED90 is 25.3 mg/kg in data set [7] and 13.6 mg/kg in data set [12]. The figures for the AUC/dose in [9], in data set [11] and in data set [18] were 2386 nM·h/mg/kg, 310 nM·h/mg/kg and 166 nM·h/mg/kg, respectively. In data set [10], this compound gave a Cp/dose of 0.7 nM/mg/kg. Moreover, the concentration in solution in [2] (solubility) was 252 µM (≈ 108 µg/mL). The half-life in [14] was 2.7 h. Moreover, the values for the Druguptake/dose in data set [15] and in data set [16] were 13 nM/mg/kg and 102 nM/mg/kg, respectively. Further, the Vd in [17] turned out to be 22 L/kg.

In the case of `CC(=O)N1CCc2c(ncnc2Oc2ccc3c(ccn3C(=O)Nc3cccc(C(F)(F)F)c3)c2)C1`, the inhibition in vivo at 10 mg/kg in data set [1] came to 0%.

In the case of `O=C(Nc1cccc(C(F)(F)F)c1)n1ccc2cc(Oc3ncnc4c3CCNC4)ccc21`, the inhibition in vivo at 10 mg/kg in data set [1] was 87%. For the same compound, the solubility in data set [2] was 84 µM (≈ 38.1 µg/mL).

In the case of `CNCc1cc(Oc2ccc3c(ccn3C(=O)Nc3cccc(C(F)(F)F)c3)c2)ncn1`, the inhibition in vivo at 10 mg/kg in data set [1] came to 67%. The concentration in solution in [2] (solubility) was 64 µM (≈ 28.3 µg/mL).

For `CC(C)c1cc(NC(=O)n2ccc3cc(Oc4ncnc5c4CNC5)ccc32)no1`, the inhibition in vivo at 10 mg/kg in data set [1] was found to be 96%. The same compound showed a solubility in data set [2] of 37 µM (≈ 15 µg/mL).

For the compound `C[C@@H]1NCc2ncnc(Oc3ccc4c(ccn4C(=O)Nc4cccc(C(F)(F)F)c4)c3)c21`, the inhibition in vivo at 10 mg/kg in data set [1] was determined as 41%.

Regarding `C[C@H]1Cc2c(ncnc2Oc2ccc3c(ccn3C(=O)Nc3cccc(C(F)(F)F)c3)c2)CN1`, in data set [1], the inhibition in vivo at 10 mg/kg worked out at 96%. Further, in data set [7], the ED50 turned out to be 3.6 mg/kg and the ED90 is 8.5 mg/kg.

In the case of `O=C(Nc1cccc(C(F)(F)F)c1)n1ccc2cc(Oc3ncnc4c3CNC4)ccc21`, the inhibition in vivo at 10 mg/kg in data set [1] worked out at 68%. Moreover, in [7], the ED50 amounted to 6.9 mg/kg and the ED90 was 31 mg/kg.

For the compound `CC1(c2cc(NC(=O)n3ccc4cc(Oc5ncnc6c5CNC6)ccc43)no2)CC1`, the inhibition in vivo at 10 mg/kg in [1] worked out at 90%.

In the case of `C[C@@H]1Cc2c(ncnc2Oc2ccc3c(ccn3C(=O)Nc3cccc(C(F)(F)F)c3)c2)CN1`, in [1], the inhibition in vivo at 10 mg/kg came to 58%.
